Data set [1] has as its system PC-12. Kind of data set: Cytoprotection activity against H2O2-induced rat PC12-shNrf2-2 cell assessed as cell viability at 12.5 to 100 uM pretreated for 24 hrs followed by H2O2 challenge and measured after 24 hrs by MTT assay. Format: functional, cell-based. The conditions noted are these: dose 12.5-100 µM, time 48.0 hrs. The gist of the method:
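PC12 lines made by lentiviral shRNA against rat Nrf2 (shNrf2-2) or scrambled control (shNT), selected with 0.5 mg/mL G418, knockdown confirmed by Western blot. Pretreated 24 h with 12.5, 25.0, 50.0 or 100 µM compound, then H2O2 for 24 h; viability by MTT; mean ± SD, three independent experiments.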

The subject of data set [2] is PC-12. Kind of data set: Inhibition of H202-induced apoptosis in rat PC-12 cells assessed as necrotic cells at 25 uM after 24 hrs by Annexin-V-FITC/PI-staining based flow cytometric analysis (reference value: 0.33%). The class given is functional. Set-up: scale not given: the % may be the effect or the level left. The gist of the method:
(§1)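 PC12 cells seeded 2 × 10⁵/well for 24 h, pretreated 24 h with 12.5, 25, 50 or 100 µM compound, then given fresh medium containing 650 µM H2O2. Harvested cells washed in binding buffer, stained 5 min with Annexin V-FITC/PI, analysed by flow cytometry.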

Data set [3] concerns Mus musculus. The experiment in a line: Neuroprotective activity in lesioned C57BL/6 mouse model of Parkinson's disease assessed as assessed as reduction in climbing down time at 100 mg/kg, po administered for 2 week after MPTP stimulation by pole test. Format: functional. The note with it: C57BL/6, po, 336 h, read-out: INH, time 2 weeks. The gist of the method: (§2)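 Male 10-week-old C57BL/6 mice (20–23 g), n = 6/group. Prophylactic: oral compound (50 or 100 mg/kg in saline) 2 weeks, then MPTP-HCl 25 mg/kg i.p. in week 3. Therapeutic: MPTP-HCl 25 mg/kg i.p. 1 week, then oral 100 mg/kg 2 weeks. Saline vehicle. Pole/rotarod training last 3 days; TH immunohistochemistry on SNpc and striatum.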

Data set [4] deals with PC-12. The experiment in a line: Neuroprotective activity against H202-induced cell damage in rat PC-12 cells assessed as decrease in LDH content incubated at 12.5 to 25 uM for 24 hrs by Lactate dehydrogenase assay. The class given is functional, cell-based. The conditions noted are these: dose 12.5-25 µM. The gist of the method:
(§3)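 PC12 cells seeded 1 × 10⁴/well for 24 h, pretreated with compound at several concentrations (12.5–100 µM range), then challenged with H2O2; LDH released into medium quantified as membrane-damage marker. Mean ± SD, three independent experiments.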

The test system of data set [5] is PC-12. Kind of data set: Inhibition of H202-induced apoptosis in rat PC-12 cells assessed as viable cells at 12.5 uM after 24 hrs by Annexin-V-FITC/PI-staining based flow cytometric analysis (reference value: 52.01%). Format: functional. The conditions noted are these: read-out: Activity. The gist of the method: as §1
(In general: In flow cytometry, cells or beads pass a laser one at a time.)

Data set [6] deals with PC-12. Kind of data set: Upregulation of HO-1 expression in rat PC-12 cell incubated for 24 hrs by Western blot analysis. Format: functional. In outline: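 PC12 cells treated with compound for 24 h; lysates resolved by SDS-PAGE, transferred to PVDF and probed for HO-1 and NQO1; band intensities quantified densitometrically. Mean ± SD of three independent experiments.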

Data set [7] concerns PC-12. Kind of data set: Inhibition of H2O2-induced reactive oxygen species production in rat PC-12 cells assessed as ROS accumulation at 100 uM measured after pretreated for 24 hrs followed by H2O2 challenge and measured after 24 hrs by DCFH-DA probe based flow cytometry. The class given is functional, cell-based. The gist of the method: (§4)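 PC12 cells seeded 1 × 10⁴/well, pretreated 24 h with 12.5–100 µM compound, then 300 µM H2O2 for 24 h. Rinsed, loaded with DCFH-DA (1:1000 in serum-free medium) 15 min at room temperature in the dark, washed; fluorescence read by microscopy, plate reader ([…]) and flow cytometry; three independent experiments.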

The test system of data set [8] is Mus musculus. The experiment in a line: Neuroprotective activity in lesioned C57BL/6 mouse model of Parkinson's disease assessed as assessed as reduction in climbing down time at 100 mg/kg, po administered for 2 week before MPTP stimulation by pole test. Format: functional. The conditions noted are these: C57BL/6, po, 336 h, time 2 weeks. The gist of the method:
as §2

Data set [9] deals with PC-12. The experiment in a line: Inhibition of H202-induced apoptosis in rat PC-12 cells assessed as early apoptotic cells at 12.5 uM after 24 hrs by Annexin-V-FITC/PI-staining based flow cytometric analysis (reference value: 15.16%). The class given is functional. The arrangement: scale not given: the % may be the effect or the level left. The gist of the method:
as §1

In data set [10] the test system is PC-12. The experiment in a line: Inhibition of H2O2-induced mitochondrial membrane potential loss in rat PC-12 cells pretreated for 24 hrs followed by H2O2 challenge and measured after 24 hrs by JC-1 staining based fluorescence microplate reader assay. The conditions noted are these: dose 12.5-50 µM, time 48.0 hrs.
The test system of data set [11] is PC-12. Kind of data set: Inhibition of H202-induced apoptosis in rat PC-12 cells assessed as viable cells at 100 uM after 24 hrs by Annexin-V-FITC/PI-staining based flow cytometric analysis (reference value: 52.01%). The class given is functional. The conditions noted are these: read-out: Activity. In outline: as §1
The subject of data set [12] is PC-12. The experiment in a line: Inhibition of H202-induced apoptosis in rat PC-12 cells assessed as late apoptotic cells at 12.5 uM after 24 hrs by Annexin-V-FITC/PI-staining based flow cytometric analysis (reference value: 32.5%). The class given is functional. Set-up: scale not given: the % may be the effect or the level left. In outline:
as §1

The subject of data set [13] is PC-12. Kind of data set: Cytotoxicity against rat PC-12 cells assessed as increase LDH content in presence of H2O2 incubated at 50 to 100 uM for 24 hrs by Lactate dehydrogenase assay. The note with it: pc-12, 24 h, dose 50-100 µM. Format: cell-based. The gist of the method: as §3
Data set [14] concerns Mus musculus. Kind of data set: Neuroprotective activity against lesioned C57BL/6 mouse model of Parkinson's disease assessed as increase in expression of HO-1 and NQO1 at 50 to 100 mg/kg , po administered for 2 week before MPTP stimulation by western blotting assays. Format: functional, organism-based. The note with it: Brain, dose 50-100 mg/kg, time 2.0 weeks. For orientation: A western blot detects proteins with antibodies after separation by electrophoresis.

Data set [15] relates to PC-12. The experiment in a line: Inhibition of H202-induced apoptosis in rat PC-12 cells assessed as late apoptotic cells at 100 uM after 24 hrs by Annexin-V-FITC/PI-staining based flow cytometric analysis (reference value: 32.5%). Format: functional. Set-up: scale not given: the % may be the effect or the level left. The gist of the method:
as §1

For data set [16], the system named is PC-12. The experiment in a line: Inhibition of H202-induced apoptosis in rat PC-12 cells assessed as late apoptotic cells at 50 uM after 24 hrs by Annexin-V-FITC/PI-staining based flow cytometric analysis (reference value: 32.5%). Set-up: scale not given: the % may be the effect or the level left. Format: functional. In outline: as §1
The subject of data set [17] is Mus musculus. Kind of data set: Neuroprotective activity in lesioned C57BL/6 mouse model of Parkinson's disease assessed as increase in time spent on rotarod at 100 mg/kg, po administered for 2 week after MPTP stimulation by rotarod test. Format: functional. The conditions noted are these: time 2 weeks. In outline:
as §2
For orientation: The rotarod test checks motor coordination on a turning rod.

Data set [18] relates to PC-12. Kind of data set: Inhibition of H2O2-induced reactive oxygen species production in rat PC-12 cells assessed as decrease in ROS accumulation at 12.5 to 50 uM measured after pretreated for 24 hrs followed by H2O2 challenge and measured after 24 hrs by DCFH-DA probe based flow cytometry. Format: functional, cell-based. The conditions noted are these: dose 12.5-50 µM, time 48.0 hrs. In outline:
as §4

In data set [19] the test system is Mus musculus. Kind of data set: Neuroprotective activity against lesioned C57BL/6 mouse model of Parkinson's disease assessed as increase in number of TH positive cells at 100 mg/kg , po administered for 2 week […] by Immuno histochemistry assays. The conditions noted are these: time 2 weeks.
For data set [20], the system named is PC-12. Kind of data set: Inhibition of H202-induced apoptosis in rat PC-12 cells assessed as early apoptotic cells at 50 uM after 24 hrs by Annexin-V-FITC/PI-staining based flow cytometric analysis (reference value: 15.16%). The class given is functional. Set-up: scale not given: the % may be the effect or the level left. The gist of the method:
as §1

For data set [21], the system named is PC-12. Kind of data set: Inhibition of H202-induced apoptosis in rat PC-12 cells assessed as necrotic cells at 12.5 uM after 24 hrs by Annexin-V-FITC/PI-staining based flow cytometric analysis (reference value: 0.33%). The class given is functional. The arrangement: scale not given: the % may be the effect or the level left. The gist of the method:
as §1

The text below walks through data of ChEMBL document CHEMBL4765320, “Identification and optimization of piperine analogues as neuroprotective agents for the treatment of Parkinson's disease via the activation of Nrf2/keap1 pathway” (Eur J Med Chem, 2020).

Calls of active or inactive are those of the source. No cut-off for these calls is given here.

For the molecule `COc1ccccc1/C=C/C=C/C(=O)N1CCCCC1`, the result in the data set with PC-12 [1] and in the data set with PC-12 [7] was inactive. Further, the Activity in the data set on PC-12 [2] is 0.24%; in the data set with PC-12 [9] it was 12.26%; in the data set with PC-12 [12], 26.08%; in the data set on PC-12 [13], “Toxic”; with PC-12 [15], 29.28%; with PC-12 [16], 12.95%. Also, the values for the Activity in the data set with Mus musculus [19], with PC-12 [20] and with PC-12 [21] were 74%, 12.01% and 0.3%, respectively. For the same molecule, the inhibition in vivo at 100 mg/kg was determined as 20.6% in the data set on Mus musculus [3] and 34.5% with Mus musculus [8]. Further, the result in the data set on PC-12 [4], with PC-12 [6] and in the data set on Mus musculus [14] was Active. Also, the viability at 12.5 µM in the data set on PC-12 [5] came to 61.4%. For the same molecule, in the data set on PC-12 [10], the inhibition result is “Dose-dependent effect”. Also, the viability at 100 µM in the data set with PC-12 [11] stood at 58%. Besides, in the data set on Mus musculus [17], the Time was 189.5 s. In the data set with PC-12 [18], the inhibition result was “Active”.
